Measured values reported in ChEMBL document CHEMBL1152789, “Synthesis of 2-(5-((5-(4-chlorophenyl)furan-2-yl)methylene)-4-oxo-2-thioxothiazolidin-3-yl)acetic acid derivatives and evaluation of their cytotoxicity and induction of apoptosis in human leukemia cells” (Bioorg Med Chem, 2009).
Activity calls are given as the source filed them. The rule behind the calls is not given here.

How the values were obtained:
REH [1] = assay: Cytotoxicity against human REH cells after 72 hrs by MTT assay; format: functional, cell-based
Procedure, shortened: (§1)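 Log-phase cells (1 × 10⁴/well) were plated in triplicate in RPMI 1640 with 10% heat-inactivated FBS and penicillin/streptomycin, at 37 °C in 5% CO2. Cells were treated with 10, 100 or 250 µM compound and harvested at 48 and 72 h. MTT (5 mg/ml) was added at 37 °C, formazan was dissolved in DMF/SDS detergent, and A570 was read minus a medium blank. Viability is expressed as % of DMSO vehicle, and IC50 was estimated at 72 h.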

K562 [2] = assay: Cytotoxicity against human K562 cells at >= 100 uM after 48 to 72 hrs by MTT assay; format: functional, cell-based; procedure, shortened: as §1
REH [3] = assay: Cytotoxicity against human REH cells at >= 100 uM after 48 to 72 hrs by MTT assay; format: functional, cell-based; procedure, shortened: as §1
K562 [4] = assay: Cytotoxicity against human K562 cells after 72 hrs by MTT assay; format: functional, cell-based; settings: K562, 72 h; procedure, shortened: as §1
K562 [5] = assay: Cell cycle arrest in human K562 cells assessed as change in cell cycle pattern after 48 hrs by PI staining based flow cytometry; format: functional
Procedure, shortened: (§2)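 K562 cells, 0.75 × 10⁵ cells/ml, incubated at 37 °C with 10, 50 and 100 µM compound for 48 h, with a DMSO vehicle control. Cells were washed, fixed in 70% ethanol, RNase A treated, and stained with propidium iodide for half an hour before flow cytometry. At least 10,000 cells were acquired per sample, and G0/G1 (subG1), G1, S and G2/M fractions were read from the DNA histograms.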

K562 [6] = assay: Cell cycle arrest in human K562 cells assessed as accumulation at G0/G1 phase after 48 hrs by PI staining based flow cytometry; format: functional; procedure, shortened: as §2
K562 [7] = assay: Cell cycle arrest in human K562 cells assessed as decline of G1 phase after 48 hrs by PI staining based flow cytometry; format: functional; procedure, shortened: as §2
K562 [8] = assay: Cell cycle arrest in human K562 cells assessed as decline of G2/M phase after 48 hrs by PI staining based flow cytometry; format: functional; procedure, shortened: as §2
K562 [9] = assay: Induction of apoptosis in human K562 cells assessed as chromosomal DNA fragmentation at 100 uM after 72 hrs by agarose gel electrophoresis; format: functional, cell-based
Procedure, shortened: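 K562 cells were cultured with 10, 50 or 100 µM compound for 72 h, with a DMSO lane as control. Genomic DNA was extracted, resuspended in TE buffer, and run on a 1% agarose gel at 30 V for 6 h. Laddering or smearing was viewed by ethidium bromide staining.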

| Structure (SMILES) | IC50 (REH [1]) [µM] | Activity (K562 [2]) | Activity (REH [3]) | IC50 (K562 [4]) [µM] | Activity (K562 [5]) | Activity (K562 [6]) | Activity (K562 [7]) | Activity (K562 [8]) | Activity (K562 [9]) |
| --- | --- | --- | --- | --- | --- | --- | --- | --- | --- |
| O=C(CN1C(=O)/C(=C/c2ccc(-c3ccc(Cl)cc3)o2)SC1=S)Nc1nnn[nH]1 | 50 | Active | Active | 52 |  |  |  |  |  |
| Cc1ccc(CNC(=O)CN2C(=O)/C(=C/c3ccc(-c4ccc(Cl)cc4)o3)SC2=S)cc1 | 45 | Active | Active | 45 |  |  |  |  |  |
| O=C(CN1C(=O)/C(=C/c2ccc(-c3ccc(Cl)cc3)o2)SC1=S)NCc1ccc(Br)cc1 | 75 | Active | Active | 68 |  |  |  |  |  |
| Cc1cccc(CNC(=O)CN2C(=O)/C(=C/c3ccc(-c4ccc(Cl)cc4)o3)SC2=S)c1 | 53 | Active | Active | 48 | Dose-dependent effect | Active | Active | Active |  |
| O=C(CN1C(=O)/C(=C/c2ccc(-c3ccc(Cl)cc3)o2)SC1=S)NCc1ccccc1Cl | 70 | Active | Active | 64 |  |  |  |  |  |
| CCCCCCNC(=O)CN1C(=O)/C(=C/c2ccc(-c3ccc(Cl)cc3)o2)SC1=S | 55 | Active | Active | 50 |  |  |  |  |  |
| COc1ccc(CNC(=O)CN2C(=O)/C(=C/c3ccc(-c4ccc(Cl)cc4)o3)SC2=S)cc1 | 44 | Active | Active | 40 | Dose-dependent effect | Active | Active | Active | Active |
| O=C(CN1C(=O)/C(=C/c2ccc(-c3ccc(Cl)cc3)o2)SC1=S)NCc1ccc(C(F)(F)F)cc1 | 170 |  |  | 155 |  |  |  |  |  |
| O=C(CN1C(=O)/C(=C/c2ccc(-c3ccc(Cl)cc3)o2)SC1=S)NCc1ccc(F)cc1 | 165 |  |  | 150 |  |  |  |  |  |
| N#Cc1ccc(NC(=O)CN2C(=O)/C(=C/c3ccc(-c4ccc(Cl)cc4)o3)SC2=S)cc1 | 90 |  |  | 85 |  |  |  |  |  |
| N#Cc1cc(NC(=O)CN2C(=O)/C(=C/c3ccc(-c4ccc(Cl)cc4)o3)SC2=S)ccc1C(F)(F)F | > 250 |  |  | > 250 |  |  |  |  |  |
